Reference: PubChem BioAssay AID493070 (Broad Institute, 2011)
Active and inactive are the calls of the source.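 The calls were made as follows: active = growth signal loss with fitted half-maximal concentration up to ten times the top valid dose; inconclusive = flat curve with 30 to 70% inhibition, or poor fit; inactive = the rest, including opposite-direction effects.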

assay: single-agent antifungal toxicity against Candida – Alamar Blue fluorescence, dry powder, set 5, counter-screen, dose response (AID 493070); conditions: C. albicans CaCi-2 growth, 48 h; series mostly up to 26 µM
Summary of the method: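 Technique: Alamar Blue fluorescence, Ex 544/Em 590 nm / Material: C. albicans CaCi-2 grown without fluconazole / Schedule: 48 h growth at 37 °C, 2 h dye step / Dosing: pinned compound / Buffer or medium: RPMI-based synthetic defined medium containing MOPS, glucose and uridine / Read-out basis: fungal growth from Alamar Blue RFU, signal loss indicating broad toxicity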

Compound	outcome
CCN(CC)C(=O)Cn1c2ccc(F)cc2c2nc3n(c(=O)c21)CCS3	inactive
O=C(Cn1c2ccc(F)cc2c2nc3n(c(=O)c21)CCS3)N1CCCCCC1	inactive
COC(=O)Cn1nc(-c2ccc(C)cc2)c2ccccc21	inactive
N#Cc1cccc(N2CCN(C(=O)c3ccc(Cl)cc3)CC2)n1	inactive
O=C(O)Cn1nc(-c2ccccc2)c2ccccc21	inactive
O=C(Cn1c2ccccc2c2nc3n(c(=O)c21)CCS3)N1CCCCC1	inactive
O=c1c2[nH]c3ccc(F)cc3c2nc2n1CCS2	inactive
